SENP8 block-1: inhibitors of human SENP8 protease; inhibition, % at 10 µM; hit rate 1.2% among 330,000; purified SENP8, Z-RLRGG-aminoluciferin cleavage, luminescence; in the data active means inhibition above about 50%
Target sequence (Q96LD8 whole entry, looked up): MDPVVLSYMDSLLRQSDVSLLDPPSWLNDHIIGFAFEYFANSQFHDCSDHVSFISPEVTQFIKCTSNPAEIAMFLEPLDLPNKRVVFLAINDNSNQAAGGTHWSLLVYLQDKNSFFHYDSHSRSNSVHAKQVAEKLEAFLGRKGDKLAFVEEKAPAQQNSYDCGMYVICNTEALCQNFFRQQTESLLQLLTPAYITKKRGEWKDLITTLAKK
SENP1 FRET inh: SENP1 (human) catalytic domain inhibition; hit rate 0.21% among 360,000; AID 624204; recombinant SENP1 catalytic domain, CyPet-SUMO1-YPet FRET cleavage; inhibition, % at 10 µM; Q9P0U3;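 active means inhibition at least 30% at 10 µM, raw YFP signal under a set limit, fluorescence ratio 0.5 to 1.5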
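Controls: no-enzyme wells low, DMSO-plus-enzyme wells high control. Test system: human recombinant His6-tagged SENP1 catalytic domain enzyme. Reagent: SFCypet-SUMO1-SFYpet FRET protein substrate, 25 nM final. Doses: one dose per compound, 10 µM, 0.5% DMSO. Detection: FRET, CFP and YFP emission. Timing: 50 min reaction at room temperature.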
SENP6 block: SENP6 protease inhibition; Q9GZR1; Recombinant SENP6 catalytic domain, aminoluciferin luminescence; inhibition, % at 10 µM; hit rate 1.8% among 330,000;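 active means inhibition above about 50% at the single tested dose, limit read from the data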
Target sequence (Q9GZR1 628-1112 limits assumed): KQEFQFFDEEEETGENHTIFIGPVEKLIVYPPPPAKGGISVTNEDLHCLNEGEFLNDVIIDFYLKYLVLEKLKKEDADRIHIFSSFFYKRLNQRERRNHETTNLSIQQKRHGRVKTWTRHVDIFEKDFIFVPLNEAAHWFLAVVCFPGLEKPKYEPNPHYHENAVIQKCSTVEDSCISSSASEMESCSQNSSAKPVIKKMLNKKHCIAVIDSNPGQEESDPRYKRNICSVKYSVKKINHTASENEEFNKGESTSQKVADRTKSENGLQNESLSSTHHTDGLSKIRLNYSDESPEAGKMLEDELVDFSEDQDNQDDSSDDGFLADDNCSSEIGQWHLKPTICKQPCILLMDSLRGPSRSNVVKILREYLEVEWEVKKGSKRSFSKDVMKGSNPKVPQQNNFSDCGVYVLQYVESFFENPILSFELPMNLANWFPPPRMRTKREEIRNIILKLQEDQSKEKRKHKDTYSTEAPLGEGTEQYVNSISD
Platelet DG rel: modulates dense granule release in human platelets; human platelet-rich plasma, SFLLRN dense granule ATP release, luminescence; inhibition, %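 (compounds screened at 7.5 µM in platelet-rich plasma)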; hit rate 0.22% among 300,000;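 active means mean replicate score, as percent of positive control, at or above 50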
SENP7 block: blocks the human protease SENP7. inhibition, % at 5 µM. AID 434973. recombinant SENP7, Z-RLRGG-aminoluciferin luminescence, 40 min. hit rate 1.5% among 330,000;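 active means inhibition above about 50% at the single test dose, limit read from the data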
SENP8 block-2: blocks human SENP8 cleavage of Nedd8 substrate | Q96LD8 | recombinant SENP8, Nedd8 substrate fluorescence | inhibition, % at 20 µM | hit rate 0.64% among 360,000; in the data active means inhibition mostly above about 40%, no sharp cut-off; inactive means mostly below about 27%
SENP8 confirm: confirmation of human SENP8 protease inhibitors; AID 488912; shares compounds with SENP7 block; Recombinant SENP8, Z-RLRGG-aminoluciferin luminescence, 60 min; inhibition, % at 12.5 µM; hit rate 40% among 6,200;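 active means mean inhibition across replicates above about 50%, limit read from the data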
SENP6 confirm: human SENP6 inhibition, confirmed. inhibition, % at 12.5 µM. AID 488915. recombinant SENP6, Z-RLRGG-aminoluciferin luminescence. shares compounds with SENP7 block. hit rate 58% among 6,200
SENP7 conf: confirmation of human SENP7 protease inhibitors | inhibition, % at 12.5 µM | hit rate 69% among 6,200 | shares compounds with SENP7 block | recombinant SENP7, Z-RLRGG-aminoluciferin luminescence, 40 min
Casp3 select: caspase-3 inhibition (SENP selectivity assay) | shares compounds with SENP7 block | purified caspase-3, Z-DEVD-aminoluciferin luminescence, 60 min | inhibition, % at 12.5 µM | hit rate 60% among 6,200 | AID 488918;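 active means mean inhibition above about 50%, limit read from the data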
Luc interf: counter-screen for SENP inhibitors: luminescence interference. shares compounds with SENP7 block. Pre-incubated SENP8/Z-RLRGG-aminoluciferin, luciferase luminescence interference. inhibition, % at 12.5 µM. hit rate 39% among 6,200. AID 488919;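 active means mean inhibition above about 50% when retested at one dose, limit read from the data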
Hits are given with their value; i = inactive; nt = no result given. In the library only some 2.6% were active in any assay of this set; here they are far more common.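 How the source made its calls, unless noted: active means mean inhibition above about 50% in the one-dose retest (limit read from the data); inactive means the rest.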

SMILES	SENP8 block-1	SENP1 FRET inh	SENP6 block	Platelet DG rel	SENP7 block	SENP8 block-2	SENP8 confirm	SENP6 confirm	SENP7 conf	Casp3 select	Luc interf
Cc1ccc(Cl)cc1Nc1nc(-c2sc(NC(=O)c3ccco3)nc2C)cs1	i	i	i	i	i	i	nt	nt	nt	nt	nt
Cc1ccnn1CC(=O)N/N=C/c1cccs1	i	i	i	i	i	i	nt	nt	nt	nt	nt
COc1ccc(N=Cc2ccccc2O)cc1	nt	i	nt	nt	nt	i	nt	nt	nt	nt	nt
CC(=O)N1c2ccc(S(=O)(=O)N(C)CC(=O)Nc3ccccc3C)cc2CC1C (centres undefined)	i	i	i	i	i	i	nt	nt	nt	nt	nt
O=C(NC1CCCCC1)C(C1CC1)N1CCc2ccccc2C1 (centres undefined)	nt	i	nt	nt	nt	i	nt	nt	nt	nt	nt
Cc1nc(-c2noc(-c3ccccc3Cl)n2)c(C(F)(F)F)o1	70.2	i	78.2	i	64.8	i	i	56.6	78.4	69.8	i
O=C(/C=C/c1ccco1)Nc1cccnc1Cl	i	i	58	i	54	i	58	56	86	85	63
CC1CCN(C(=O)CSC2=NS(=O)(=O)c3cc(F)ccc3N2)CC1	i	i	i	i	i	i	nt	nt	nt	nt	nt
CCN(CC)c1ccc2nc3c4ccccc4c(=O)cc-3oc2c1	i	nt	i	i	i	nt	nt	nt	nt	nt	nt
O=C(NOCc1cscn1)Nc1ccccc1	nt	i	nt	nt	nt	i	nt	nt	nt	nt	nt
O=c1nc2c(-c3cccc(Br)c3)n[nH]n2c2ccccc12	92	i	88	i	80	i	i	i	i	61	i
CCOc1c(C)cnc2c1c(=O)n(CC(=O)NCC1CCCO1)c(=O)n2C (centres undefined)	i	i	i	i	i	i	nt	nt	nt	nt	nt
NC(=O)CSc1nc(C2CC2)nc2sc3c(c12)CCCC3	74	i	75	i	68	i	i	i	i	i	i
Cc1ccc(C(O)c2ncc(-c3ccc(F)cc3)[nH]2)c(C)c1 (centres undefined)	nt	i	nt	nt	nt	i	nt	nt	nt	nt	nt
C/C(=N\Nc1ccc([N+](=O)[O-])cc1)c1ccco1	58	i	74	i	70	i	i	51	84	i	i
COCCN(C(=O)COC(=O)CSc1ccc(Cl)cc1)c1c(N)n(CC(C)C)c(=O)[nH]c1=O	i	i	i	nt	i	i	nt	nt	nt	nt	nt
O=C(O)c1cc2ccccc2c2c1C(=O)c1ccccc1-2	nt	i	nt	nt	nt	i	nt	nt	nt	nt	nt
Cc1ccc(NC2=Nc3ccccc3CS2)cc1	75	i	83	i	92	i	i	83	95	85	i
CC(=O)NC(Cc1ccc(C)cc1)C(=O)NC1CCN(c2ncccc2[N+](=O)[O-])CC1 (centres undefined)	i	i	i	i	i	i	nt	nt	nt	nt	nt
COc1cccc2oc3ccc(C#CC4(N)CCCCC4)cc3c(=O)c12	i	i	54	i	i	i	55	52	81	70	i
CSc1nsc(/C=C/Nc2cccc(Cl)c2)c1C#N	i	i	67	nt	i	i	i	i	i	i	i
CN=C1S/C(=C\c2cccc(Cl)c2Cl)C(=O)N1C	67.0	nt	76.8	i	i	nt	i	i	i	i	i
CCOC(=O)[C@]12CCC=C1N(Cc1ccc3c(c1)OCO3)C(=O)[C@H](CC(=O)NCC1CCCCC1)C2	nt	i	nt	nt	nt	i	nt	nt	nt	nt	nt
Cc1ccc(CNC(=O)c2nccnc2C(=O)O)cc1	i	i	i	i	i	i	nt	nt	nt	nt	nt
COc1cc(/C=C2/SC(=S)N(Cc3ccccc3)C2=O)ccc1OCC(=O)O	i	i	i	i	i	i	nt	nt	nt	nt	nt
SMILES	SENP8 block-1	SENP1 FRET inh	SENP6 block	Platelet DG rel	SENP7 block	SENP8 block-2	SENP8 confirm	SENP6 confirm	SENP7 conf	Casp3 select	Luc interf
Cc1cc(C(=O)NNC(=O)Cc2ccc(Cl)c(Cl)c2)c(C)o1	i	i	i	nt	i	i	nt	nt	nt	nt	nt
Cc1ccccc1NC1=NC(=S)N(CC(N)=O)C12CCOC(C)(C)C2 (centres undefined)	i	i	i	i	i	i	nt	nt	nt	nt	nt
CN(C1=C(NC(=O)c2ccccc2)C(=O)c2ccccc2C1=O)C1CCS(=O)(=O)C1 (centres undefined)	60.0	i	95.0	i	53.0	63.8	69.9	86.8	57.3	75.2	i
O=C(NC1CCCCC1)c1n[nH]c2c1CCCCC2	84	i	89	nt	90	i	86	86	97	94	73
O=C1c2ccccc2C(=O)N1Cc1ccco1	i	i	i	i	i	i	nt	nt	nt	nt	nt
CCc1cccc2c(C(=O)COC(=O)c3ccccc3)c[nH]c12	i	i	60.3	i	53.3	i	i	i	73.4	i	i
Cc1ccccc1-c1nc2cc(N)ccc2o1	60	i	72	i	74	i	i	i	i	i	i
CCc1ccc(NS(=O)(=O)c2c(C(=O)N3CCCCCC3)c(C)n(C)c2C)cc1	i	i	i	i	i	i	nt	nt	nt	nt	nt
Cc1ccc(CN=C2Nc3ccccc3CS2)cc1	83	i	89	i	88	i	91	91	100	84	83
Cc1ccc(NC2=CC(=O)C(=O)c3ccccc32)cc1	55	i	66	i	i	i	i	66	i	i	i
Cc1ccc(-c2cc(NC(=O)c3ccccc3)on2)cc1	52	i	50	i	87	i	i	i	92	63	i
CC1CCCC(NC(=O)COC(=O)COc2ccc(Br)cc2)C1C (centres undefined)	i	i	i	nt	i	i	nt	nt	nt	nt	nt
O=C(CN1CCN(CN2C(=O)NC3(CCCCCC3)C2=O)CC1)Nc1ccc(F)cc1	i	i	i	nt	i	i	nt	nt	nt	nt	nt
COc1ccc2c(c1)NC(=O)CC(c1ccccc1)=N2	i	i	i	i	i	i	nt	nt	nt	nt	nt
O=C(N=c1nc2ccccn2s1)c1ccccc1	58.8	i	94.0	i	95.6	i	54.4	59.4	65.5	53.8	i
Cc1ccnc(Nc2nc(-c3ccc(F)cc3)cs2)c1	i	i	63	i	i	i	i	i	76	i	i
COc1ccc(OCC(=O)Nc2cccc(-c3nc4ccccc4[nH]3)c2)cc1	61	i	74	i	76	i	77	76	92	58	79
COc1cccc(OC)c1C(=O)Nc1nc2cc3c(cc2s1)OCO3	i	i	i	i	i	i	nt	nt	nt	nt	nt
O=c1c2c3c(sc2nc2n1CCCCC2)CCCC3	i	i	61.5	i	i	i	i	i	57.2	56.3	i
Cc1ccc(OCc2ccc(C(=O)O)o2)cc1C	84.5	i	88.2	i	81.7	i	i	92.9	101.0	i	92.8

Compound activity from PubChem.
